Source: PubChem (several laboratories)
SENP1 FRET inh = SENP1 (human) catalytic domain inhibition; recombinant SENP1 catalytic domain, CyPet-SUMO1-YPet FRET cleavage; inhibition, % at 10 µM; hit rate 0.21% among 360,000; AID 624204;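 active = inhibition at least 30% at 10 µM, raw YFP signal under a set limit, fluorescence ratio 0.5 to 1.5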
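system = hSENP1 catalytic domain, recombinant | reagent = SFCypet-SUMO1-SFYpet substrate at 25 nM | doses = one dose per compound, 10 µM, 0.5% DMSO | incubation = enzyme reaction for 50 min at room temperature, dark | measured by = FRET, CFP and YFP emission | controls = no-enzyme low, enzyme-DMSO high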
HDAC3 inhib = human HDAC3 inhibition. O15379. inhibition, % at 8.3 µM. AID 2718. hit rate 0.15% among 320,000. recombinant HDAC3, fluorogenic peptide/trypsin coupled, fluorescence; in the data active = inhibition above about 26%, passing the limit was not always enough; inconclusive = no clear call, values can overlap the other calls
Target sequence (O15379 whole entry, looked up): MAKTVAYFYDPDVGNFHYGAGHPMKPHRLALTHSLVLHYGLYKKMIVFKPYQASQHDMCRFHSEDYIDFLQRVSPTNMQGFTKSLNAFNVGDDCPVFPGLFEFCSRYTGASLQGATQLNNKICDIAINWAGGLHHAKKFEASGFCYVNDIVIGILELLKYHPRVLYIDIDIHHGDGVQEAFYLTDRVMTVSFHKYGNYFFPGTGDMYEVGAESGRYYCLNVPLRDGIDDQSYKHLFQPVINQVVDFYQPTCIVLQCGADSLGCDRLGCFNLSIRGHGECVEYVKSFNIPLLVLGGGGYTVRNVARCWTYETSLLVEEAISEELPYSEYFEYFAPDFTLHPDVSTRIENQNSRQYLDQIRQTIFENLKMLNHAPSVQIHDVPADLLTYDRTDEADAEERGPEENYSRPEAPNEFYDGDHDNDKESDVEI
AHR activator = activators of human aryl hydrocarbon receptor; P35869; AHR-responsive luciferase reporter cells, luminescence; activation, % at 5 µM; hit rate 2.5% among 320,000; AID 2796; in the data active = activation above about 47%
Fh CTSL1 inh = counter-screen for PFM18AAP inhibitors: inhibitors of F. hepatica cathepsin L1; AID 1906; inhibition, % at 5.96 µM; recombinant F. hepatica cathepsin L1, Z-Leu-Arg-MCA fluorescence; hit rate 0.49% among 300,000;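 active = inhibition above the mean of all tested compounds plus 3 SD, set per screening campaign, cut at about 17% in these data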
FXN GAA850 act = frataxin GAA850 promoter activation. hit rate 0.56% among 360,000. activation, % at 6 µM. HEK293 lucGAA850 FXN promoter luciferase reporter, 24 h; percent of 10 µM SAHA response;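 active = activation above the average of all compounds screened plus 3 SD, cutoff fixed separately per campaign, cut at about 7.5% in these data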
M18AAP inhibitor = PfM18AAP enzyme inhibition; AID 1822; hit rate 1.2% among 290,000; inhibition, % at 7.35 µM; recombinant PfM18AAP, H-Glu-NHMec fluorogenic cleavage;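 active = inhibition above the campaign mean inhibition over all tested compounds plus 3 SD, cut at about 28% in these data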
Large screens that a line does not name were inactive. Only some compounds are listed: those with a hit (about 4.2% of all), similar ones and a draw of the others.

Cc1ccccc1CC1(C)C(=O)Nc2ccc(S(=O)(=O)NC3CCCCC3)cc21 (stereo unspecified)	none (no result: HDAC3 inhib, AHR activator, Fh CTSL1 inh, M18AAP inhibitor)
Nc1c(C(=O)c2cccs2)oc2ccccc12	AHR activator 49
Clc1ccc(Cl)c(-c2ccc(/C=N/c3ncn[nH]3)o2)c1	M18AAP inhibitor 30
C=CCn1cccc(C(=O)Nc2ccc(SC)cc2)c1=O	AHR activator 65
O=C(Cc1nnc(NC(=O)c2ccccc2)s1)N/N=C/c1ccco1	AHR activator 115 (no result: HDAC3 inhib)
O=C1CCC/C(=N\NC(=O)c2ccc(NS(=O)(=O)c3ccc(Br)cc3)cc2)C1	M18AAP inhibitor 30.1
O=C(CCS(=O)(=O)c1ccccc1)NCc1ccccc1	Fh CTSL1 inh 31.4
CC1CCCC(C)N1C(=O)CN1C(=O)NC2(CCCCCC2)C1=O (stereo unspecified)	none (no result: HDAC3 inhib, AHR activator, Fh CTSL1 inh, M18AAP inhibitor)
COc1ccc2[nH]c(C)c(-c3csc(N)n3)c2c1	none
CCn1c(SC(=O)NC2CCCCC2)nnc1-c1cccs1	Fh CTSL1 inh 55, M18AAP inhibitor 47
CCCCCCCCOC(=O)c1c(CSC(=N)N)n(C)c2cc(Br)c(OC(C)=O)cc12	HDAC3 inhib 33.2
COc1ccccc1NC(=S)N(Cc1ccco1)Cc1cc2cccc(C)c2[nH]c1=O	AHR activator 48.4
Cc1cc(C)c2nc(/N=C(\N)NC(=O)Nc3ccccc3)nc(C)c2c1	AHR activator 70.3
Cc1nnc(SCC(=O)NNC(=O)c2ccccc2)n1N	none (no result: Fh CTSL1 inh, M18AAP inhibitor)
CN(C1=C(NC(=O)c2ccccc2)C(=O)c2ccccc2C1=O)C1CCS(=O)(=O)C1 (stereo unspecified)	Fh CTSL1 inh 22
O=C(CN1C(=O)S/C(=C\c2cccc(Cl)c2)C1=O)NC1C=CS(=O)(=O)C1 (stereo unspecified)	HDAC3 inhib inconclusive
Cc1ccc(NC(=O)CCC(=O)NNC(=O)COc2ccc([N+](=O)[O-])cc2)cc1C	AHR activator 53
Cn1nc(C(=O)Nc2cc(Cl)ccc2N2CCCC2)c2ccccc2c1=O	AHR activator 64 (no result: Fh CTSL1 inh, M18AAP inhibitor)
CSc1nnc(-c2ccco2)c(-c2ccco2)n1	Fh CTSL1 inh 53
CCCCCCCCN1C(=O)[C@H](CC(=O)NCc2ccccc2)C[C@@]2(C(=O)OC)CCCCC=C12	none (no result: HDAC3 inhib, AHR activator, Fh CTSL1 inh, FXN GAA850 act, M18AAP inhibitor)
COC(=O)c1ccccc1NC(=O)CC(=O)Nc1ccccc1C(=O)OC	none
N#Cc1c(-c2ccc(F)cc2)cc(-c2cccnc2)nc1N	AHR activator 55
Cc1cc(N2CCCC2)ccc1/C=C1/C(=O)N(C)C(=S)N1C	SENP1 FRET inh 66.1
Cc1ccc([C@@H]2[C@@H]3C(=O)N(C)C(=O)[C@@H]3[C@]3(Cc4ccccc4)C(=O)N(Cc4ccccn4)CC(=O)N23)o1	none
COc1cc(CNCc2ccc(Br)cc2)cc(OC)c1	none
COc1cc([N+](=O)[O-])cc(/C=N/NC(=O)c2cc(C)nc3ccccc23)c1O	SENP1 FRET inh 40
CC(C)c1ccc2c(c1)C1Cc3ccccc3C1N2 (stereo unspecified)	AHR activator 51
CC(C)(C)C1CCN2CCCC(c3ccc([N+](=O)[O-])cc3)(C1)C21OCCO1 (stereo unspecified)	none (no result: HDAC3 inhib, AHR activator, Fh CTSL1 inh, FXN GAA850 act, M18AAP inhibitor)
Cc1ccc(O)c(C(=O)c2cnn(-c3ccccc3)c2)c1	none
CC(=O)c1cc2c(cc1NC(=O)Nc1cccc(Cl)c1)OCCO2	AHR activator 58.3
NC(=S)N/N=C/c1ccc(/C=N/NC(N)=S)cc1	Fh CTSL1 inh 32.3
Nc1c(C(=O)Nc2ccc3c(c2)OCCO3)nnn1Cc1ccc(Br)cc1	AHR activator 51 (no result: M18AAP inhibitor)
COc1ccc(NS(=O)(=O)c2cc(NC(=O)CCc3ccc(OC)c(OC)c3)ccc2N2CCOCC2)cc1	none (no result: HDAC3 inhib, AHR activator, Fh CTSL1 inh, M18AAP inhibitor)
Cc1ccc(CNS(=O)(=O)c2ccc(C(F)(F)F)cc2)n1C	none
C=Cc1ccc(CC2(C)C(=O)Nc3ccc(Cl)cc32)cc1 (stereo unspecified)	none (no result: HDAC3 inhib, AHR activator, Fh CTSL1 inh, M18AAP inhibitor)
CC(=O)Nc1cccc(/C(C)=N/Nc2nc3ccccc3s2)c1	AHR activator 61
CC(C)(C)c1cc(C(=O)NCCCn2ccnc2)cc(C(C)(C)C)c1	none
CCC(C)c1ccc(O)c(NC(=O)c2cccnc2)c1 (stereo unspecified)	AHR activator 60
CN(C)CCNc1oc(-c2cccc(Cl)c2)nc1C#N	AHR activator 77.6
Nn1c(-c2ccco2)n[nH]c1=S	M18AAP inhibitor 29
O=C(O)c1ccc2ncsc2c1	M18AAP inhibitor 62
